Screening data deposited in PubChem BioAssay by several laboratories.
MEKK2wt PB1 HTS: raises or lowers MEK5 binding to wildtype human MEKK2 PB1 domain | bead flow cytometry, Alexa488-MEK5 binding to MEKK2 WT; actives lie on both sides | binding response (% of control), % at 10 µM | actives 1.1% (n = 290,000); in the data active means binding response below about 67% or above about 130%
Rce1 inhib: yeast Ras-converting enzyme inhibition | Q03530 | yeast membranes, quenched prenylated peptide cleavage fluorescence | calls only | actives 0.27% (n = 290,000) | AID 2563;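 active means fall in fluorescence gain of 50% or more versus controls, with final raw signal at or below 3038400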;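 further: plate controls were neutral control wells for no effect and wells lacking membranes for full effect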
MEKK2 mut-MEK5: signal of MEK5 binding to mutant human MEKK2 PB1 domain | bead flow cytometry, Alexa488-MEK5 binding to MEKK2 mutant | percent response, % at 10 µM | actives 0.35% (n = 290,000) | AID 1530; in the data active means percent response above about 24%, passing the limit was not always enough
UCH37 DUB inh: blocks the human deubiquitinase UCH37. purified proteasome/UCH37, Ub-AMC cleavage fluorescence. inhibition, % (test concentration not listed). actives 0.33% (n = 330,000). AID 588478;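 active means mean inhibition over replicate wells above about 20%, limit read from the data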;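 further: 0% = compound-free wells with enzyme and 100% = wells lacking proteasome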
Target sequence (Q9Y5K5 whole entry, looked up): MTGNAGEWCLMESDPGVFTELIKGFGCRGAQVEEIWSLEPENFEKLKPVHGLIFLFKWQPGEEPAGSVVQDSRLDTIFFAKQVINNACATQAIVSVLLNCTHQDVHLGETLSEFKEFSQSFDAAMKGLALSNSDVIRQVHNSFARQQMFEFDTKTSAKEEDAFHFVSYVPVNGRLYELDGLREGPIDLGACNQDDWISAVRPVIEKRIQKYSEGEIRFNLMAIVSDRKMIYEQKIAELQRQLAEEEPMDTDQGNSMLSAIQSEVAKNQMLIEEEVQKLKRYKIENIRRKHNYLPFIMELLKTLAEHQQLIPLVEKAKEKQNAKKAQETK
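Schedule: 30 min plus 25 min, room temperature / Material: human UCH37 within purified proteasomes / Technique: AMC fluorescence intensity at 355/460 nm / Buffer or medium: pH 7.4 Tris-HCl (50 mM) with ovalbumin, ATP-MgCl2, DTT / Controls: wells without proteasome as full block, compound-free enzyme plus substrate as uninhibited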
T cell modulator: modulates CD8 T cell binding to vesicles | 2C CD8+ T cell-vesicle binding, flow cytometry; stronger effect = lower value | response (vesicle binding), % at 7 µM | actives 0.068% (n = 330,000) | AID 2052;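 active means response, share of CD8 T cells binding vesicles, and their 90th percentile fluorescence all below set limits, cut at about 80% in these data, passing the limit was not always enough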;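 further: values below 100% mean blocked vesicle binding to the CD8+ T cells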
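Benchmarks: naked versus QL9-loaded vesicles / Assay system: purified 2C TCR transgenic mouse naive CD8+ T cells / Technique: high-throughput flow cytometry with anti-B7-1 and anti-CD8 staining / Timing: Cell–vesicle co-incubation 1.5 h at 37 °C, staining 20 min on ice / Read-out: percent CD8+ FL2 mean versus row control / Probe or stimulus: QL9-loaded Drosophila micro-vesicles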
MEKK3 PB1 HTS: modulators (inhibitors or enhancers) of MEK5 binding to human MEKK3 PB1 domain | actives 1.4% (n = 290,000) | binding response (% of control), % at 10 µM | bead-based flow cytometry, Alexa488-MEK5 binding to MEKK3; actives lie on both sides; 0 = blocked by unlabeled MEK5, 100 = vehicle;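 active means binding response more than 3 SD above or below the average of its plate-row segment, actives on both sides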;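 further: Alexa488 bead fluorescence after subtracting the streptavidin-only scavenger bead signal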
MEKK2wt confirm: raises or lowers MEK5 binding to wildtype human MEKK2, retest. shares compounds with MEKK3 PB1 HTS. bead flow cytometry, Alexa488-MEK5 binding to MEKK2 WT; actives lie on both sides. binding response (% of control), % at 10 µM. actives 2.4% (n = 5,900). AID 1892; in the data active means binding response below about 16% or above about 210%; inactive means in between
MEKK2mut confirm: signal of MEK5 binding to mutant human MEKK2, retest. shares compounds with MEKK3 PB1 HTS. bead flow cytometry, Alexa488-MEK5 binding to MEKK2 mutant. percent response, % at 10 µM. actives 2% (n = 5,900); in the data active means percent response mostly above about 71%, no sharp cut-off; inactive means mostly below about 38%;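 further: higher means compound restores mutant binding toward wildtype level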
MEKK3-MEK5 inh: confirmation of inhibitors of MEK5 binding to human MEKK3. bead flow cytometry, Alexa488-MEK5 binding to MEKK3; stronger effect = lower value. binding response (% of control), % at 10 µM. shares compounds with MEKK3 PB1 HTS. actives 1.8% (n = 5,900);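 active means binding response below 72% of control, or above a set upper limit, though filed actives all read lower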;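 further: 100% = DMSO only wells and 0% = binding blocked by excess unlabeled MEK5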
Active calls of the source: *; i = inactive; . = no result shown; [ ] = dose if it differs, or a comment. Rows were chosen to be rich in hits. Some 2.5% of all compounds tested hit in one or more screens of this group.

SMILES | MEKK2wt PB1 HTS | Rce1 inhib | MEKK2 mut-MEK5 | UCH37 DUB inh | T cell modulator | MEKK3 PB1 HTS | MEKK2wt confirm | MEKK2mut confirm | MEKK3-MEK5 inh
CC(=O)c1ccc(OCCOc2ccc(C#N)cc2)cc1 | 127 | i | 24 | 3 | 164 | 130* | 102 | 6 | 104
Cc1nnc(NCc2n[nH]c(=O)c3ccccc23)c2ccccc12 | 41*[inhibitor] | i | -6 | 1 | . | 31*[inhibitor] | 95 | -2 | 93
Cc1nn(C)c(C)c1C=NNC(=O)c1csc2ccccc12 | . | . | . | 3 | . | . | . | . | .
O=C(NN=Cc1ccccc1[N+](=O)[O-])c1ccncc1 | . | . | . | 4 | . | . | . | . | .
O=C1CCN(CCc2ccccc2)CCN1[C@H](CO)c1ccccc1 | 98 | i | -3 | 4 | 427 | 97 | . | . | .
CC(C)OC(=O)c1cc(NC(=S)Nc2ccc([N+](=O)[O-])cc2)cc(C(=O)OC(C)C)c1 | 169* | i | 40* | 1 | 229 | 82 | 147 | 18 | 104
OC1CCN(c2cc(-c3ccccc3)nc3cc(-c4ccc(F)cc4)nn23)CC1 | 95 | i | -4 | -389 | 227 | 102 | . | . | .
O=C(NN=Cc1ccncc1)c1ccncc1 | . | . | . | 3 | . | . | . | . | .
COc1cc(-c2nc(-c3ccc(NC(=O)c4ccc5c(c4)OCO5)cc3)no2)cc(OC)c1OC | 45*[inhibitor] | i | -2 | -11 | 262 | 111 | 101 | -5 | 96
CC(CNC(=O)CC(C)(C)C)NC(=O)CC(C)(C)C (stereo not given) | 102 | i | 7 | -1 | 396 | 123* | 94 | 0 | 102
O=C(O)C1C2C=CC(C2)C1C(=O)NCCCN1CCOCC1 (stereo not given) | 92 | i | -1 | 1 | 255 | 97 | . | . | .
N#CCCn1cc(C=NO)c(-c2ccc(Cl)cc2)n1 | . | . | . | 1 | . | . | . | . | .
CCOc1ccccc1OCCCOc1ccc(C)cc1Cl | 108 | i | 5 | 1 | 324 | 108 | . | . | .
CC(=NNC(=S)Nc1c(C)cccc1C)c1cc2ccccc2o1 | . | . | . | -1 | . | . | . | . | .
COc1ccc(-c2cc(CCCC(=O)NCCc3ccccc3)no2)cc1 | -15*[inhibitor] | i | -26 | 5 | 341 | 0.0*[inhibitor] | 100 | -3 | 104
O=C(NCC1OCCc2ccccc21)c1ccc(NC(=O)c2ccc(Cl)cc2)cc1 (stereo not given) | 112 | i | 2 | . | 213 | 134* | 105 | 9 | 106
CCC(C)NC(=O)C1CCN(c2nc(OC)nc(OC)n2)CC1 (stereo not given) | -1.0*[inhibitor] | i | -4 | 0 | 548 | 0.0*[inhibitor] | 230* | 76* | 114
O=C(NCCCn1ccnc1)/C(=C\c1cccs1)NC(=O)c1cccs1 | 116 | i | 0 | 5 | 422 | 130* | 100 | -5 | 101
CCCCOC(=O)c1ccc(NC(=O)c2ccccc2OC)cc1 | 118 | i | 2 | 2 | 212 | 136* | 103 | 2 | 106
O=C(CC1CCCCC1)NCc1ccccn1 | 122 | i | 6 | 3 | 281 | 122* | 120 | 15 | 103
